Results pooled from the literature.
Lines come from different studies, so protocols differ.

Structure (SMILES)	target or system	assay	test system	setting	measurement	result
CC(=O)OCC(=O)[C@@]12OC3(CCCC3)O[C@@H]1C[C@H]1[C@@H]3CCC4=CC(=O)C=C[C@]4(C)[C@@]3(F)[C@@H](O)C[C@@]12C	Severe acute respiratory syndrome coronavirus 2	viral replication, inhibitor	Caco-2	replicon	IC50	3.37 µM
O=[N+]([O-])NC(=S)NN=Cc1ccc(F)cc1	Leishmania tropica	parasite growth	J774.A1	72 h, intracellular, amastigote	IC50	186 µM
COc1cnc(OC)n2nc(NS(=O)(=O)c3c(OCC(F)F)cccc3C(F)(F)F)nc12	L02	cell growth or viability, CCK-8		0.78 µM, 72 h	inhibition	0%
COc1ncc(-c2cn([C@@H]3O[C@](F)(CO)[C@@H](O)[C@H]3O)cn2)c(N)n1	Severe acute respiratory syndrome coronavirus 2	viral replication, inhibitor	A549-ACE2	24 h	IC50	> 100 µM
COc1ccc(C=NNC(=S)N[N+](=O)[O-])cc1OC	Leishmania tropica	parasite growth	J774.A1	72 h, intracellular, amastigote	IC50	775 µM
CCOc1nc2cccc(C(=O)O)c2n1Cc1ccc(-c2ccccc2-c2nnn[nH]2)cc1	Severe acute respiratory syndrome coronavirus 2	viral replication, inhibitor	Calu-3	replicon	IC50	1.05 µM
COc1ncc(-c2cn([C@@H]3O[C@](F)(CO[P@@](=O)(N[C@@H](C)C(=O)OC(C)C)Oc4ccccc4)[C@@H](O)[C@H]3O)cn2)cn1	Severe acute respiratory syndrome coronavirus 2	viral replication, inhibitor	A549-ACE2	24 h	IC50	> 100 µM
O=[N+]([O-])NC(=S)NN=Cc1ccc(Br)cc1	Leishmania tropica	parasite growth	J774.A1	72 h, intracellular, amastigote	IC50	1140 µM
CC1=NN(c2ccc(C)c(C)c2)C(=O)/C1=N\Nc1cccc(-c2cccc(C(=O)O)c2)c1O	Severe acute respiratory syndrome coronavirus 2	viral replication, inhibitor	Caco-2	replicon	IC50	3.1 µM
Nc1ncc(-c2cn([C@@H]3O[C@](F)(CO)[C@@H](O)[C@H]3O)cn2)cn1	Severe acute respiratory syndrome coronavirus 2	viral replication, inhibitor	A549-ACE2	24 h	IC50	> 100 µM
N.N.[Cl][Pt][Cl]	NALM-6	cell growth or viability, ATP luminescence		10 µM, 72 h	inhibition	97%
CC(=O)O[C@H]1C(=O)[C@@]2(C)[C@H]([C@H](OC(=O)c3ccccc3)[C@]3(O)C[C@H](OC(=O)[C@H](O)[C@@H](NC(=O)c4ccccc4)c4ccccc4)C(C)=C1C3(C)C)[C@]1(OC(C)=O)CO[C@@H]1C[C@@H]2O	L02	cell growth or viability, CCK-8		12.5 µM, 72 h	inhibition	> 90%
Nc1ncncc1-c1cn([C@@H]2O[C@](F)(CO)[C@@H](O)[C@H]2O)cn1	Severe acute respiratory syndrome coronavirus 2	viral replication, inhibitor	A549-ACE2	24 h	IC50	> 100 µM
Cc1c(O)cccc1C(=O)N[C@@H](CSc1ccccc1)[C@H](O)CN1C[C@H]2CCCC[C@H]2C[C@H]1C(=O)NC(C)(C)C	Severe acute respiratory syndrome coronavirus 2	viral replication, inhibitor	Caco-2	replicon	IC50	1.91 µM
